Only some compounds are listed: those with a hit (about 3.5% of all), similar ones and a draw of the others.
MrgX1 antag: human MrgX1 receptor antagonism, primary screen; MRGX1-HEK293 calcium flux, Fluo-4, BAM8-22 antagonism; hits give low values; 310,000 compounds, 1.3% hits; Q96LB2; B-score at 10 µM;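 active = calcium-response B-score plate-corrected more than 3 library SD below zero, starting fluorescence within 5 deviations, no agonist response on first addition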;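 note: peak minus trough fluorescence over baseline after final BAM8-22 challenge near maximal dose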
RGS4 block: inhibitors of human RGS4 | HEK293 M3R/RGS4 inducible, Fluo-4 calcium flux; hits give high values; triggered by carbachol at its EC20 | B-score at 10 µM | 310,000 compounds, 0.45% hits | AID 463165;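 active = B-score, a plate-corrected calcium signal, over three deviations above library mean, with baseline fluorescence within five deviations of library mean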;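 note: RGS4 expression induced by doxycycline in cells with stable M3 receptor; B-score is computed from the integrated fluorescence ratio over baseline after carbachol; higher B-score means a larger calcium signal and so more RGS4 inhibition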
Target sequence (P49798 whole entry, looked up): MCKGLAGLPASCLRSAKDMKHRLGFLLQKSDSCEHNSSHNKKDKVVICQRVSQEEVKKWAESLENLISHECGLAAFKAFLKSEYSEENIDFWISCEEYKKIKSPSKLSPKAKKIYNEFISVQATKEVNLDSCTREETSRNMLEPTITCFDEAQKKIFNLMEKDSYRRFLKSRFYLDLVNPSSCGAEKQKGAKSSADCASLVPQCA
RGS4 pot: potentiators or activators of RGS4; B-score at 10 µM; 310,000 compounds, 0.92% hits; HEK293 M3R/inducible RGS4, carbachol calcium flux Fluo4; hits give low values;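 active = B-score of the integrated calcium signal more than 4 SD below the library mean, with starting fluorescence not abnormally high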;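 note: negative B-score means reduced calcium response which marks RGS4 activation or potentiation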
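Material: Inducible-RGS4 HEK293 cells carrying M3 receptor; also added: carbachol at ECmax as muscarinic agonist stimulus; incubation: compound preincubation 20 min at room temperature before agonist; signal: Fluo4-AM (2 µM) calcium-flux fluorescence, kinetic read; measure: integrated calcium ratio converted to B score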
MrgX1 PAM: allosterically activates human MrgX1 receptor signaling; Q96LB2; 310,000 compounds, 0.63% hits; AID 588675; MrgX1-HEK293, Fluo-4 calcium flux, FDSS; hits give high values; B-score at 10 µM;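 active = plate-corrected calcium response at least 3 library SD above typical, normal starting fluorescence, not activating the receptor alone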;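 note: compound read alongside a low EC10 to EC30 dose of BAM8-22 agonist; peak minus trough fluorescence over baseline measured at the second addition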
MrgX1 ag: agonists of human MrgX1 receptor; Q96LB2; MrgX1-HEK293 cells, Fluo-4 calcium fluorescence, agonist mode; hits give high values; B-score at 10 µM; 310,000 compounds, 0.44% hits;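 active = calcium response B-score plate-corrected fluorescence ratio at least 3 library SD, with starting fluorescence B-score inside 5 SD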
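Assay system: MrgX1-expressing HEK293 cells / Amount: fifteen thousand cells per well / Doses: test compound in the initial addition of three / Timing: cells plated overnight, dye loaded 0.5 h 37 °C, 0.5 h room temperature / Technique: kinetic calcium dye fluorescence, Fluo-4 NW / Control set: positive and negative controls per plate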
MrgX1 ant reconf: human MrgX1 receptor antagonism, re-confirmation screen. 2,300 compounds, 19% hits. MrgX1-HEK293, BAM8-22 calcium flux, Fluo-4; hits give low values. remaining BAM8-22 calcium response % of control (hits give low values), % at 10 µM. shares compounds with MrgX1 antag;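 active = remaining agonist calcium response no higher than 100% minus 3 SD of agonist-only control wells, with starting fluorescence near control levels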;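 note: agonist BAM8-22 given at a near maximal EC90 to ECmax level; peak minus minimum fluorescence divided by baseline after agonist addition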
HEK293 Ca flux: activity in parental HEK293 cells lacking MrgX1; 4,000 compounds, 2% hits; fluorescence ratio F(max-min)/F0 at 10 µM; shares compounds with MrgX1 antag; Fluo-4 calcium fluorescence, FDSS;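 active = duplicate-averaged calcium fluorescence ratio at least three times the standard deviation of buffer wells, a nonspecific response in parental cells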
HEK293 Ca counter: counter-screen for MrgX1 allosteric activators: effect in parental HEK293 cells; parental HEK293 calcium flux, Fluo-4 fluorescence ratio; hits give high values; shares compounds with MrgX1 antag; fluorescence ratio F(max-min)/F0 at 10 µM; 4,000 compounds, 0.4% hits;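 active = calcium fluorescence ratio, averaged over duplicates, at least 3 SD of the buffer-well ratio, meaning a nonspecific response in receptor-free cells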;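 note: untransfected parental HEK293 lacking MrgX1 used as counterscreen for MrgX1 allosteric activators; fluorescence change taken during the second addition on a kinetic imager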
HEK293 Ca cntr2: MrgX1 activator counter-screen hit in parental HEK293 cells; shares compounds with MrgX1 antag; Fluo-4 calcium fluorescence (FDSS); hits give high values; fluorescence ratio F(max-min)/F0 at 10 µM; 4,000 compounds, 8.7% hits;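 active = calcium fluorescence ratio at least three times the spread of buffer wells, meaning a non-specific response in parental cells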
Hits are given with their value.

For C[n+]1c(-c2ccccc2)cc(-c2ccc(Cl)cc2)cc1-c1ccccc1 the results were MrgX1 antag inactive, RGS4 block inactive, RGS4 pot inactive, MrgX1 PAM inactive and MrgX1 ag inactive.
For O=C1NC(=O)N(CC2CCCO2)C(=O)/C1=C/c1cccs1 (stereo not drawn) the results were MrgX1 antag inactive, RGS4 block inactive, RGS4 pot inactive, MrgX1 PAM inactive and MrgX1 ag inactive.
For ClCCN1CCN(c2ccnc3cc(Cl)ccc23)CC1 the results were MrgX1 antag -17, RGS4 block inactive, RGS4 pot inactive, MrgX1 PAM inactive, MrgX1 ag inactive, MrgX1 ant reconf 12%, HEK293 Ca flux inactive, HEK293 Ca counter inactive and HEK293 Ca cntr2 inactive.
Screening Cc1cc(Cl)nc(N)n1 returned MrgX1 antag inactive, RGS4 block inactive, RGS4 pot inactive, MrgX1 PAM inactive and MrgX1 ag inactive.
Cc1nn(CCC#N)c2c1P(=S)(N1CCCC1)OC(c1ccc(F)cc1)=N2 (stereo not drawn) was read as MrgX1 antag inactive, RGS4 block inactive, RGS4 pot inactive, MrgX1 PAM inactive and MrgX1 ag inactive.
COc1cc(/C=C/c2nc3ccccc3c(=O)n2-c2ccccc2O)ccc1O was read as MrgX1 antag -9.3, RGS4 block inactive, RGS4 pot inactive, MrgX1 PAM inactive, MrgX1 ag inactive, MrgX1 ant reconf inactive, HEK293 Ca flux inactive, HEK293 Ca counter inactive and HEK293 Ca cntr2 47.
Screening CN1CCc2nc3sc(C(=O)NC4CC4)c(N)c3cc2C1 returned MrgX1 antag -6.6, RGS4 block inactive, RGS4 pot inactive, MrgX1 PAM inactive, MrgX1 ag inactive, MrgX1 ant reconf inactive, HEK293 Ca flux inactive, HEK293 Ca counter inactive and HEK293 Ca cntr2 inactive.
`CC(=NCc1ccc2c(c1)OCO2)c1c(O)n(Cc2ccccc2)c(=O)[nH]c1=O` gave MrgX1 antag inactive, RGS4 block inactive, RGS4 pot inactive, MrgX1 PAM inactive and MrgX1 ag inactive.
